Measurements: ChEMBL document CHEMBL3576840, “Helical Antimicrobial Sulfono-γ-AApeptides” (J Med Chem, 2015)
Values after ≈ are worked out from the molar mass of the structure shown. Active and inactive are the calls of the source. The rule behind the calls is not given here.

Legend:
Escherichia [1] = assay: Induction of cell aggregation of Escherichia ATCC 25922 at 10 ug/ml incubated for 2 hrs by DAPI and propidium iodide staining based fluorescence microscopy; type: functional, organism-based
In short: (§1)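 Mid-log bacteria were incubated with 10 μg/mL compound for 2 h at 37 °C, pelleted at 5000 g and washed. Staining used PI (5 μg/mL) then DAPI (10 μg/mL), 15 min on ice. Imaged by fluorescence microscopy with a 100× oil objective; untreated bacteria served as controls.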

Staphylococcus aureus [2] = assay: Induction of membrane disruption in methicillin-resistant Staphylococcus aureus ATCC 33592 at 10 ug/ml incubated for 2 hrs by DAPI and propidium iodide staining based fluorescence microscopy; type: functional, organism-based
In short: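 Mid-log bacteria treated with compound (10 μg/mL) at 37 °C for 2 h, pelleted, washed, stained with PI (5 μg/mL) then DAPI (10 μg/mL) for 15 min on ice; untreated cells as control; imaged by fluorescence microscopy under 100× oil immersion; PI uptake taken as membrane damage; three repeats.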

[3] = test system: Staphylococcus epidermidis; assay: Antimicrobial activity against methicillin-resistant Staphylococcus epidermidis RP62A after 16 hrs; type: functional
Enterococcus faecalis = assay: Antimicrobial activity against Enterococcus faecalis ATCC 700802 after 16 hrs; type: functional; conditions: ATCC 700802, 16 h
In short: (§2)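 Broth microdilution: overnight cultures were reinoculated at 1:100, grown to mid-log phase, and diluted to 1 × 10^6 CFU/mL. Cells were mixed 1:1 with serial dilutions […] and incubated 16 h at 37 °C, then read at 600 nm. MIC is the lowest concentration with no growth. Repeated multiple times, in duplicate.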

Staphylococcus aureus [4] = assay: Bactericidal activity against methicillin-resistant Staphylococcus aureus ATCC 33592 at 12.5 to 50 ug/ml measured after 30 mins by colony count based time-kill assay; type: functional, organism-based
In short: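 Time-kill: MRSA grown to mid-log in TSB, diluted to 10^6 CFU/mL, exposed to compound at several multiples of MIC for 10 min, 30 min, 1 h and 2 h; samples diluted 10^2–10^4-fold, plated on TSB agar, colonies counted after overnight 37 °C; viability plotted against time; three repeats.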

Escherichia [5] = assay: Bactericidal activity against Escherichia ATCC 25922 at 25 and 50 ug/ml measured after 1 hr by colony count based time-kill assay; type: functional, organism-based
In short: (§3)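 Time-kill: MRSA and E. coli were grown to mid-log phase in TSB and diluted to 10^6 CFU/mL. Suspensions were exposed to several compound concentrations for 10 min, 30 min, 1 h and 2 h. Samples were diluted 10^2–10^4-fold, plated on TSB agar and incubated overnight at 37 °C. Colonies were counted and plotted against exposure time. Three repeats.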

[6] = Stability in presence of 0.1 mg/ml pronase in 100 mM pH 7.8 ammonium bicarbonate buffer at 37 degC assessed as compound degradation after 18 hrs by HPLC method; type: physicochemical; conditions: pH 7.8, 18 h
In short: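 Compound or control peptide AcVQIVYK (1 mg/mL) was incubated 18 h at 37 °C with Pronase in ammonium bicarbonate. Mixtures were dried by speed-vac at 60 °C, redissolved in water and run on analytical RP-HPLC: 5–100% acetonitrile/0.1% TFA gradient over 40 min at 1 mL/min.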

Pseudomonas aeruginosa = assay: Antimicrobial activity against Pseudomonas aeruginosa ATCC 27853 after 16 hrs; type: functional; conditions: ATCC 27853, 16 h; in short: as §2
Escherichia [7] = assay: Antimicrobial activity against Escherichia ATCC 25922 after 16 hrs; type: functional; conditions: ATCC 25922, 16 h; in short: as §2
Escherichia [8] = assay: Bactericidal activity against Escherichia ATCC 25922 assessed as reduction bacterial colony count at 25 ug/ml measured after 10 mins to 2 hrs by colony count based time-kill assay; type: functional; in short: as §3
Staphylococcus aureus [9] = assay: Antimicrobial activity against methicillin-resistant Staphylococcus aureus ATCC 33592 after 16 hrs; type: functional; conditions: ATCC 33592, 16 h
Escherichia [10] = assay: Induction of membrane disruption in Escherichia ATCC 25922 at 10 ug/ml incubated for 2 hrs by DAPI and propidium iodide staining based fluorescence microscopy; type: functional, organism-based; in short: as §1
[11] = Induction of hemolysis in human RBCs incubated for 1 hr; type: cell-based, Erythrocyte; conditions: red blood cells
In short: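 Fresh K2EDTA human RBCs were washed in PBS until the supernatant was clear and diluted to a 5% v/v suspension. This was mixed with equal volumes of compound dilutions for 1 h at 37 °C, centrifuged, and supernatant absorbance read at 360 nm. Hemolysis was normalized between PBS (0%) and 2% Triton X-100 (100%) controls. At least three repeats, in duplicate.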

N2a = assay: Cytotoxicity against mouse N2a cells assessed as cell viability after 36 hrs by MTT assay

NCCCC[C@@H](CN(CC(N)=O)S(=O)(=O)CCN)NC(=O)CN(C[C@H](Cc1ccccc1)NC(=O)CN(C[C@H](Cc1ccccc1)NC(=O)CN(C[C@H](Cc1ccccc1)NC(=O)CN(C[C@H](CCCCN)NC(=O)CN(C[C@H](Cc1ccccc1)NC(=O)CN(C[C@H](Cc1ccccc1)NC(=O)CN(C[C@@H](N)Cc1ccccc1)S(=O)(=O)Cc1ccccc1)S(=O)(=O)CCN)S(=O)(=O)Cc1ccccc1)S(=O)(=O)CCN)S(=O)(=O)Cc1ccccc1)S(=O)(=O)CCN)S(=O)(=O)Cc1ccccc1
Activity (Escherichia [1]): Active | Activity (Staphylococcus aureus [2]): Active | MIC [3]: 2 µg/mL (≈ 0.785 µM) | MIC (Enterococcus faecalis): 2 µg/mL (≈ 0.785 µM) | Activity (Staphylococcus aureus [4]): Active | Activity (Escherichia [5]): Active | Stability [6]: Stable | MIC (Pseudomonas aeruginosa): 4 µg/mL (≈ 1.57 µM) | MIC (Escherichia [7]): 4 µg/mL (≈ 1.57 µM) | Activity (Escherichia [8]): 1 ×10⁵ CFU/ml | MIC (Staphylococcus aureus [9]): 2 µg/mL (≈ 0.785 µM) | Activity (Escherichia [10]): Active | HC50 at 1 h [11]: 100 µg/mL | EC50 (N2a): 120 µg/mL (≈ 47.1 µM)
